Here are results for nine molecules from publication PMC11040699 (JACS Au, 2024).

“Also recorded” adds a separate entry of the source. Residues, ends and D or L forms follow the SMILES beside them. No end group written: not given here. *: point of attachment. Acetyl(9-fluorenyl) = O=C(CC1c2ccccc2-c2ccccc21)*

Test [1] has as its target T1, recombinant mouse α-Klotho (mKlotho) (Mus musculus, UniProt O35082).
T1 sequence (O35082 35-960): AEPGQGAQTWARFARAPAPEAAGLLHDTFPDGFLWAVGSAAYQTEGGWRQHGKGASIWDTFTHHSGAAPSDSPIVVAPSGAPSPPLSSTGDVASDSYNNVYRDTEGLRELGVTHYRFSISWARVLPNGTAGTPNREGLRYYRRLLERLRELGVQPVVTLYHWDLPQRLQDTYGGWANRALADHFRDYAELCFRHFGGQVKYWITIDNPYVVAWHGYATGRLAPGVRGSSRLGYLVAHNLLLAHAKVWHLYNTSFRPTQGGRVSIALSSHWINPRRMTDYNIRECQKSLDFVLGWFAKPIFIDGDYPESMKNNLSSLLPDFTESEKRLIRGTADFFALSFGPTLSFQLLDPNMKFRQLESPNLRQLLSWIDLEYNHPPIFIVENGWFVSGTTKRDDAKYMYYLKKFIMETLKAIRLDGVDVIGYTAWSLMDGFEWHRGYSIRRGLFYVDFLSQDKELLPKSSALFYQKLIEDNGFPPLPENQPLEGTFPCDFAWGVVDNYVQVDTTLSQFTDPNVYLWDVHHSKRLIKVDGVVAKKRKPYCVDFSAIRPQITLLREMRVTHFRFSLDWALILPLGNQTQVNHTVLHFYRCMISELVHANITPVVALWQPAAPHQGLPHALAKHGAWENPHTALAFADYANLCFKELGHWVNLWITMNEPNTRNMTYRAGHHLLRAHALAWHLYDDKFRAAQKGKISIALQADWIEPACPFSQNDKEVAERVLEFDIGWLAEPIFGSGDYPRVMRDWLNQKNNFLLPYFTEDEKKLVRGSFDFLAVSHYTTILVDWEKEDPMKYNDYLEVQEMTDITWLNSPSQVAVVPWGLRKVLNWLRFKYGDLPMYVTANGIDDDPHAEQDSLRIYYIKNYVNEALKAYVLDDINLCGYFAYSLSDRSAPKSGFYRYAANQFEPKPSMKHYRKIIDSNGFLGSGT
Kind of test: Competition binding assay with BLI against immobilized Pep-10-Biotin, mKlotho.

The test system of test [2] is endogenous hKlotho in HK-2 cell lysate. Kind of test: Pull-down assay from HK-2 cell lysate. The test is classed as binding, human. Conditions: for selectivity of pull-down by silver stain, HK-2 cell lysate: silver stain of eluents. The essentials: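 HK-2 cells (Keratinocyte SFM with bovine pituitary extract and EGF; 37 °C, 5% CO2) were scraped and lysed in RIPA with protease inhibitors; 20% kept as input. 200 μg lysate: unlabelled competitor preincubated 15 min, then biotinylated probe 30 min RT. Streptavidin magnetic beads 20 min, PBS washes, 8 M urea elution 30 min. SDS-PAGE, then silver stain or KM2076 western (1:1000, 4 °C overnight; HRP anti-rat; chemiluminescence). Bands quantified by densitometry.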

The target of test [3] is recombinant mouse α-Klotho (mouse) (UniProt O35082). Kind of test: BLI. (In BLI a coated tip is dipped into the sample, and binding shifts an interference pattern.)
Target sequence in this assay (O35082 35-1014): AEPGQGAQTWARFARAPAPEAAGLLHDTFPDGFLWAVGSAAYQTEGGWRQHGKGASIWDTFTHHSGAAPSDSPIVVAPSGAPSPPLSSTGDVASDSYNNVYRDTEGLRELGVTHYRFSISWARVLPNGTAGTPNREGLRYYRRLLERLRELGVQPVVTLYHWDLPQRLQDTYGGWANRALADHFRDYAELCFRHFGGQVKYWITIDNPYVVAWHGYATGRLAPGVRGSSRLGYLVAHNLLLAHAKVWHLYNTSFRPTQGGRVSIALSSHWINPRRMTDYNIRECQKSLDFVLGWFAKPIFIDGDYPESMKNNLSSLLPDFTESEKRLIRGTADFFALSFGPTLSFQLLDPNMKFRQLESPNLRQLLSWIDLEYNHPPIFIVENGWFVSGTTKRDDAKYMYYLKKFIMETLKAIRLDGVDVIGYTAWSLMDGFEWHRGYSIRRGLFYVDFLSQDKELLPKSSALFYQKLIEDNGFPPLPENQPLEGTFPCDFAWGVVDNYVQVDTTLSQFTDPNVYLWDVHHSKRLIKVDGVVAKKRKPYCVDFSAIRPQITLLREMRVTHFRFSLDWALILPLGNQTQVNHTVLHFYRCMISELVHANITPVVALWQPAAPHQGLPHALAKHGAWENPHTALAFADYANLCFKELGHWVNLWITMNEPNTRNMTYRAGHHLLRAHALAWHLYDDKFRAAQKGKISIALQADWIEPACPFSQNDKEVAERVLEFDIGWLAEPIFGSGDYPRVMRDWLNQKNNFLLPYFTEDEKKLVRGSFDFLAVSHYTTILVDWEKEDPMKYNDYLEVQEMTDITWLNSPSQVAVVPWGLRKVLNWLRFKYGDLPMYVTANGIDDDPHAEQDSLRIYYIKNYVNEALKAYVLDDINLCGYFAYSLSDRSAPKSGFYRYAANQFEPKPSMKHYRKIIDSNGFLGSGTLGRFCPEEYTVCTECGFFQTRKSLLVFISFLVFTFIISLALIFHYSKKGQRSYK
Test [4] deals with recombinant human α-Klotho (human) (UniProt Q9UEF7). Kind of test: BLI.
recombinant human α-Klotho (human), sequence (Q9UEF7 34-1012): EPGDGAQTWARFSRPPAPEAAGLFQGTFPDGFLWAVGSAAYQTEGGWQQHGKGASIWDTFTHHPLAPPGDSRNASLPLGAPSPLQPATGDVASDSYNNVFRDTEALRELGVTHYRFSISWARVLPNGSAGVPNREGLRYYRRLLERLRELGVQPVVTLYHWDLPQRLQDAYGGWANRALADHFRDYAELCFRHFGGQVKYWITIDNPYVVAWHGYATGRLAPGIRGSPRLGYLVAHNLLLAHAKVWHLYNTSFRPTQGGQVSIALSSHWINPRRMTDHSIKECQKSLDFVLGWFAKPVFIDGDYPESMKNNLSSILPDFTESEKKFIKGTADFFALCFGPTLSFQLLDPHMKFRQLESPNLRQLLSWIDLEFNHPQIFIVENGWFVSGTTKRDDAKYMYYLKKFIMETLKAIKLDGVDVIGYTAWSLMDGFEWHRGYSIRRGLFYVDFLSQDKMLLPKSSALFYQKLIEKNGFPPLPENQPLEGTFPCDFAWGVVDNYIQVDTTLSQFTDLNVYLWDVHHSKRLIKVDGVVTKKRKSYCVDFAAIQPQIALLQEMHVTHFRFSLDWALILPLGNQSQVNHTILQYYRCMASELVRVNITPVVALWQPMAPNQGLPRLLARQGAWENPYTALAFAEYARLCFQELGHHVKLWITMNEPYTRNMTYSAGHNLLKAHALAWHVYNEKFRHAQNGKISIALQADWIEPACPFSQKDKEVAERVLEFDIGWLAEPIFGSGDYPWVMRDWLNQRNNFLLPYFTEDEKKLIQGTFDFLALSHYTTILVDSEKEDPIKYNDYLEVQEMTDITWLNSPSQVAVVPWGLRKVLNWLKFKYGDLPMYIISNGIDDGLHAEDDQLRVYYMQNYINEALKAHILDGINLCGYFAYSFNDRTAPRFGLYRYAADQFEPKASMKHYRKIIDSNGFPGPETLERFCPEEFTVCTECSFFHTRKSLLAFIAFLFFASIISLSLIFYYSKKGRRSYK
Test [5] concerns the target recombinant mouse α-Klotho (mouse) (UniProt O35082). Kind of test: affinity selection-mass spectrometry.

One may read the Kd as the constant that tells how readily two partners part at equilibrium.

In the case of `CSCC[C@H](NC(=O)[C@H](CCCNC(=N)N)NC(=O)[C@H](C)NC(=O)[C@H](CCCNC(=N)N)NC(=O)[C@@H]1CCCN1C(=O)[C@H](CCCNC(=N)N)NC(=O)[C@@H](NC(=O)[C@@H](NC(=O)CNC(=O)[C@H](CC(C)C)NC(=O)[C@@H]1CCCN1C(=O)[C@H](CC(=O)O)NC(=O)[C@H](CO)NC(=O)[C@H](C)NC(=O)[C@H](CCSC)NC(=O)[C@@H]1CCCN1C(=O)CC1c2ccccc2-c2ccccc21)C(C)C)C(C)C)C(N)=O` [K1] ({Acetyl(9-fluorenyl)}-PMASDPLGVVRPRARM-NH2), the “fold change of competition KD relative to Pep-10” value in test [1] was found to be 89 fold.

On to “Biotin-PEG4-PMASDPLGVVRPRAM [Pep-10-Biotin]”, for which the “selectivity of pull-down by silver stain, HK-2 cell lysate” value in test [2] (50 nM of biotinylated peptides) is listed as “not enriched”; in test [2] (legend of Figure 4D, 200 nM printed, n = 2), “not able to enrich Klotho”. For the same molecule, in test [2] (western blot, probe at 2 μM, n = 2), the “Klotho enrichment in pulled-down fraction, HK-2 cell lysate” value was “minor enrichment; also recorded: moderately enriched”. Take fluorenyl-PMASDPLGVVRPRARM [K1]: in test [3], the Kd was 66 nM. The same measure, in the same setting: next, PMASDPLGVVRPRARM [Pep-10]: 5900 nM.

B1: fibroblast growth factor 23 (ligand)
chain: YPNASPLLGSSWGGLIHLYTATARNSYHLQIHKNGHVDGAPHQTIYSALMIRSEDAGFVVITGVMSRRYLCMDFRGNIFGSHYFDPENCRFQHQTLENGYDVYHSPQYHFLVSLGRAKRAFLPGMNPPPYSQFLSRRNEIPLIHFNTPIPRRHTRSAEDDSERDPLNVLKPRARMTPAPASCSQELPSAEDNSPMASDPLGVVRGGRVNTHAGGTGPEGCRPFAKFI
With B1, the equilibrium dissociation constant (Kd) in test [4] turned out to be 151 nM. As to fluorenyl-ASDPLGVVRGRA [K12], the Kd in test [3] is 19 nM. Same read-out and setting: next, fluorenyl-PMASDPLGVVRARARM [K1 P12A]: 15 nM. Consider fluorenyl-ASDPLGVVRPRA [K4], for which the recovery yield in test [5] was 0.5%. Moreover, in test [3], the Kd is 139 nM. Regarding fluorenyl-ASDPLGVVRGRAR (not fully specified (C-terminus)) [K17], the dissociation constant Kd in test [3] is 9 nM.
